Measured values: ChEMBL document CHEMBL4765238, “Structure-Based Discovery and Optimization of Benzo[ d]isoxazole Derivatives as Potent and Selective BET Inhibitors for Potential Treatment of Castration-Resistant Prostate Cancer (CRPC)” (J Med Chem, 2018)
Calls of active or inactive are those of the source. The calls are words filed in the database; no cut-off is given here.

Legend:
CWR22R [1] = assay: Inhibition of colony formation in human 22Rv1 cells incubated for 14 days by crystal violet staining based assay; assay type: functional, cell-based; settings: dose 0.5-2 µM, time 14.0 day
In short: (§1)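 22Rv1 cells cultured with vehicle (DMSO) or compound at 0.5, 1.0 or 2.0 µM for 14 days, then stained and colonies assessed.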

LNCaP [2] = assay: Inhibition of BET bromodomain in human LNCaP cells transfected with Luc-tagged PSA and renilla luciferase assessed as reduction in PSA transcriptional activity measured after 24 hrs by dual luciferase reporter gene assay; assay type: cell-based; settings: dose 0.4-10 µM
In short: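 LNCaP cells transfected with a PSA-luc reporter plasmid, then treated with vehicle or compound at 0.4, 2.0 or 10.0 µM; PSA transcriptional activity read by luciferase; mean ± s.e.m., n = 3; two-tailed Student's t-test.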

LNCaP [3] = assay: Inhibition of BET bromodomain in human LNCaP cells assessed as suppression of Myc mRNA expression at 5 uM incubated for 48 hrs by SYBR green dye based qRT-PCR analysis; assay type: cell-based
In short: (§2)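 LNCaP or VCaP cells exposed to vehicle (DMSO) or compound at 5 µM for 48 h; mRNA levels measured by qRT-PCR; mean ± s.e.m., n = 3; two-tailed Student's t-test.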

VCaP [4] = assay: Inhibition of BET bromodomain in human VCaP cells assessed as suppression of Myc mRNA expression at 5 uM incubated for 48 hrs by SYBR green dye based qRT-PCR analysis; assay type: cell-based; in short: as §2
[5] = Cmax in Sprague-Dawley rat at 2 mg/kg, iv by LC/MS analysis; assay type: ADME, organism-based; design: route intravenous, dose 2 mg/kg; settings: in vivo
In short: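 Sprague-Dawley rats dosed iv at 2 mg/kg (a separate oral arm received 10 mg/kg); plasma exposure parameters derived from the concentration–time profile.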

VCaP [6] = assay: Inhibition of BET bromodomain in human VCaP cells assessed as suppression of full-length androgen receptor mRNA expression at 5 uM incubated for 48 hrs by SYBR green dye based qRT-PCR analysis; assay type: cell-based; in short: as §2
LNCaP [7] = assay: Inhibition of BET bromodomain in human LNCaP cells assessed as suppression of KLK2 mRNA expression at 5 uM incubated for 48 hrs by SYBR green dye based qRT-PCR analysis; assay type: cell-based; in short: as §2
VCaP [8] = assay: Inhibition of BET bromodomain in human VCaP cells assessed as suppression of TMPRSS2 mRNA expression at 5 uM incubated for 48 hrs by SYBR green dye based qRT-PCR analysis; assay type: cell-based; in short: as §2
MCF7 = assay: Antiproliferative activity against human MCF-7 cells assessed as reduction in cell viability incubated for 96 hrs by cell-titer glo assay; assay type: functional, cell-based; settings: MCF7, 96 h
VCaP [9] = assay: Inhibition of BET bromodomain in human VCaP cells assessed as suppression of PSA mRNA expression at 5 uM incubated for 48 hrs by SYBR green dye based qRT-PCR analysis; assay type: cell-based; in short: as §2
PC-3 = assay: Antiproliferative activity against AR-negative human PC-3 cells assessed as reduction in cell viability incubated for 96 hrs by cell-titer glo assay; assay type: functional, cell-based; settings: PC-3, 96 h
Hs-578T = assay: Antiproliferative activity against human Hs-578T cells assessed as reduction in cell viability incubated for 72 hrs by cell-titer glo assay; assay type: functional, cell-based
CWR22R [10] = assay: Inhibition of colony formation in human 22Rv1 cells at 0.5 uM incubated for 14 days by crystal violet staining based assay; assay type: functional, cell-based; settings: time 14.0 day; in short: as §1
VCaP [11] = assay: Inhibition of BET bromodomain in human VCaP cells assessed as suppression of AR-V7 mRNA expression at 5 uM incubated for 48 hrs by SYBR green dye based qRT-PCR analysis; assay type: cell-based; in short: as §2
VCaP [12] = assay: Inhibition of BET bromodomain in human VCaP cells assessed as suppression of KLK2 mRNA expression at 5 uM incubated for 48 hrs by SYBR green dye based qRT-PCR analysis; assay type: cell-based; in short: as §2
NCI-H1975 = assay: Antiproliferative activity against human NCI-H1975 cells assessed as reduction in cell viability incubated for 72 hrs by cell-titer glo assay; assay type: functional, cell-based; settings: NCI-H1975, 72 h
U2OS = assay: Antiproliferative activity against human U2OS cells assessed as reduction in cell viability incubated for 72 hrs by cell-titer glo assay; assay type: functional, cell-based
HeLa = assay: Antiproliferative activity against human HeLa cells assessed as reduction in cell viability incubated for 72 hrs by cell-titer glo assay; assay type: functional, cell-based
A549 = assay: Antiproliferative activity against human A549 cells assessed as reduction in cell viability incubated for 72 hrs by cell-titer glo assay; assay type: functional, cell-based; settings: A549, 72 h
LNCaP C4-2B = assay: Inhibition of colony formation in human LNCaP C4-2B cells incubated for 14 days by crystal violet staining based assay; assay type: functional, cell-based; settings: dose 0.5-2 µM, time 14.0 day
In short: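 C4-2B cells cultured with vehicle (DMSO) or compound at 0.5, 1.0 or 2.0 μM for 14 days, then colonies stained and counted against vehicle.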

VCaP [13] = assay: Inhibition of BET bromodomain in human VCaP cells assessed as suppression of ERG mRNA expression at 5 uM incubated for 48 hrs by SYBR green dye based qRT-PCR analysis; assay type: cell-based; in short: as §2
22Rv1 = assay: Inhibition of BET bromodomain in human 22Rv1 cells assessed as suppression of AR-V7 protein expression at 1 to 16 uM incubated for 48 hrs by western blot analysis; assay type: cell-based; settings: dose 1-16 µM

Cmax [5] [ng/mL]	IC50 (MCF7) [nM]	IC50 (PC-3) [nM]	IC50 (NCI-H1975) [nM]	IC50 (U2OS) [nM]	IC50 (HeLa) [nM]	IC50 (A549) [nM]	SMILES	inhibition (CWR22R [1])	inhibition (LNCaP [2])	inhibition (LNCaP [3])	inhibition (VCaP [4])	inhibition (VCaP [6])	inhibition (LNCaP [7])	inhibition (VCaP [8])	inhibition (VCaP [9])	IC50 (Hs-578T) [nM]	inhibition (CWR22R [10])	inhibition (VCaP [11])	inhibition (VCaP [12])	inhibition (LNCaP C4-2B)	further results
1390	1000	> 3000	2500	> 5000	> 5000	> 5000	COc1cc2onc(C)c2cc1NS(=O)(=O)c1cc(Br)ccc1OC	Dose-dependent effect	Dose-dependent effect	Active	Active	Active	Active	Active	Active	1000	Active	Active	Active	Dose-dependent effect	inhibition (VCaP [13]): Active; inhibition (22Rv1): Active
807	1000	> 3000	> 5000	> 5000	> 5000	2500	Cc1noc2ccc(-c3nc4ccc(N5CCOC[C@@H]5C)cc4n3CC3CCCCC3)cc12	Dose-dependent effect	Dose-dependent effect	Active	Active	Active	Active	Active	Active	1000	Active	Active	Active	Dose-dependent effect	inhibition (VCaP [13]): Active; inhibition (22Rv1): Active
